Laboratory results published in ChEMBL document CHEMBL1135976, “Antimalarial activity of yingzhaosu A analogues” (J Med Chem, 2002).

Legend:
FM3A [1] = experiment: Percent inhibition of growth against mouse mammary FM3A cells; assay type: cell-based; parameters: concentration or dose not given beside the values
Outline: (§1)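 Mouse mammary tumor FM3A cells in culture served as the mammalian cytotoxicity counterscreen. EC50 was determined; where no activity was found at 10 μM, percent growth inhibition at that concentration was given.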

FM3A [2] = experiment: Effective concentration against mouse mammary FM3A cells; assay type: ADME, cell-based; outline: as §1
[3] = Selectivity as the ratio of EC50 value for FM3A cells to that of Plasmodium falciparum.; assay type: functional
Outline: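 Selectivity was taken as the mean EC50 in FM3A cells divided by the mean EC50 against P. falciparum FCR-3.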

Plasmodium falciparum = experiment: In vitro antimalarial activity against Plasmodium falciparum; assay type: functional, organism-based
Outline: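 Chloroquine-sensitive P. falciparum FCR-3 strain cultured in vitro. EC50 was determined.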

Mus musculus [4] = experiment: Mice survival days reported after intramuscular administration; assay type: ADME, organism-based; conditions: in vivo, im
Outline: (§2)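 P. berghei NK 65 strain in mice, five per group. Compounds in olive oil were given ip or im once daily on days 0–3, starting on the day of infection. Parasitemia was read on day 4 from Giemsa-stained tail blood smears, counting 1×10^4 erythrocytes per film, and suppression calculated against DMSO sham-treated infected controls. Survival was recorded in days. Values are means of five mice, one test.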

Mus musculus [5] = experiment: Mice survival days reported after intraperitoneal administration; assay type: ADME, organism-based; conditions: in vivo, ip; outline: as §2
Plasmodium berghei = experiment: Antimalarial activity against Plasmodium berghei infected mice (Mus musculus) after intramuscular administration at a dose 100 mg/kg/day; assay type: ADME, organism-based; parameters: route intramuscular; conditions: im; outline: as §2

Row | Structure (SMILES) | Inhibition (FM3A [1]) | EC50 (FM3A [2]) | Selectivity [3] | EC50 (Plasmodium falciparum) | Survival (Mus musculus [4]) | Survival (Mus musculus [5]) | inhibition at 100 mg/kg (Plasmodium berghei)
1 | CC12CCC[C@H](C1)C(C)(CI)O2 (some centres not stated) | 0% | > 48 µM | >48 | 1000 nM | – | – | –
2 | COC12CCC[C@@H](C1)C(I)C(C)(C)OO2 (some centres not stated) | 10% | > 64 µM | >4 | 15000 nM | – | – | –
3 | CCOC(=O)C(I)C12CCCC(C1)C(C)(C)OO2 (configuration not stated) | – | 3.1 µM | 282 | 11 nM | 9.8 days | 6.5 days | 80%
4 | CC1(C)OOC2(CI)CCCC1C2 (configuration not stated) | – | 68 µM | 1700 | 40 nM | 9.6 days | 7 days | 99%
5 | COC12C[C@H](CC[C@@H]1C)C(C)(CI)OO2 (some centres not stated) | 8% | > 54 µM | >27 | 2000 nM | – | – | –
6 | COC12CCC[C@H](CC(C)(CI)OO1)C2 (some centres not stated) | 6% | > 80 µM | >32 | 2500 nM | – | – | –
7 | CC12CCC[C@@H](C1)C(C)(CI)OO2 (some centres not stated) | 10% | > 84 µM | >6462 | 13 nM | – | – | –
8 | CC1(CI)C[C@H]2CCCCC2O1 (some centres not stated) | 34% | > 210 µM | >2 | 120000 nM | – | – | –
9 | COC12CCC[C@@H](C1)C(C)(CI)OO2 (some centres not stated) | 19% | > 70 µM | >41 | 1700 nM | – | – | –
10 | CC1(C)OC2(CI)CCCC1C2 (configuration not stated) | 10% | > 84 µM | >14 | 5800 nM | – | – | –
11 | CC1(CI)C[C@H]2CCCC(C2)OO1 (some centres not stated) | 47% | > 96 µM | >32 | 3000 nM | – | – | –
12 | CC1(CI)C[C@H]2CCCC[C@@H]2OO1 (relative stereo) | – | 66 µM | 44 | 1500 nM | – | – | –
13 | C[C@@H]1CC[C@H]2[C@@H](C)C(=O)O[C@@H]3O[C@@]4(C)CC[C@@H]1[C@]32OO4 [ARTEMISININ] | – | – | 1000 | – | – | – | –
